High-throughput results from PubChem BioAssay.
Shown are actives, neighbours in structure and some others; about 1.2% of the full set was active somewhere.
TDP2 absorb – blocks human TDP2 phosphodiesterase activity; inhibition, % at 12.8 µM; 0.34% of 370,000 active; O95551; recombinant TDP2, T5PNP hydrolysis, p-nitrophenol absorbance 415 nm;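 active = inhibition above the mean of all tested compounds plus 3 SD, set per campaign, cut at about 25% in these data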
Target sequence (O95551 whole entry, looked up): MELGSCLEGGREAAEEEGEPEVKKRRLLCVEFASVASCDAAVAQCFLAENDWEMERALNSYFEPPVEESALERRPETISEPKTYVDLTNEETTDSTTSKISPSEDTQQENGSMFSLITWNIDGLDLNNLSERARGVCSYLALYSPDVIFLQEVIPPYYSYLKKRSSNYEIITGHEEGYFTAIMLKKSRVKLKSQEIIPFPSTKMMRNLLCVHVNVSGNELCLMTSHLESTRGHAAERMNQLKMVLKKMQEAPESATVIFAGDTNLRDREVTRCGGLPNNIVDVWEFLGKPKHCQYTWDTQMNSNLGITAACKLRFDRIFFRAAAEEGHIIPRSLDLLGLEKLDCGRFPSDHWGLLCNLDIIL
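Assay system: Recombinant human TDP2 | Quantity: 120 nM TDP2 per well | Incubation: 2 h at 37 °C | Signal: Epi absorbance | Evaluation: Percent inhibition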
NSD2 inh – NSD2 (human) methyltransferase inhibition | O96028 | NSD2 peptide methylation, AlphaScreen, 120 min | inhibition, % at 12.5 µM | 0.54% of 310,000 active | AID 743445; in the data active = inhibition above about 50%
UBC9 SUMO inh – SUMOylation inhibition; inhibition, % at 35 µM; HTRF SUMOylation assay, SAE1/SAE2 + UBC9, in vitro; AID 2006; P63279; 0.36% of 290,000 active; in the data active = inhibition above about 50%, passing the limit was not always enough
Target sequence (P63279 whole entry, looked up): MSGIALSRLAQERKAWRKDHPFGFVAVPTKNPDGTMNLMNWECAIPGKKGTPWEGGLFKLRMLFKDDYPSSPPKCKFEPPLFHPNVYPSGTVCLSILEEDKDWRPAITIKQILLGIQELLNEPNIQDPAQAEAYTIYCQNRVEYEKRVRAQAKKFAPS
Fh CTSL1 inh – blocks F. hepatica cathepsin L1 in PFM18AAP counter-screen | inhibition, % at 5.96 µM | recombinant F. hepatica cathepsin L1, Z-Leu-Arg-MCA fluorescence | AID 1906 | 0.49% of 300,000 active;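 active = inhibition above the mean of all tested compounds plus 3 SD, set per screening campaign, cut at about 17% in these data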
Large screens that a line does not name were inactive.

Nc1nnc(-c2cc3c(ccc4ccccc43)oc2=O)s1	UBC9 SUMO inh 66 (no result: TDP2 absorb, NSD2 inh, Fh CTSL1 inh)
C[C@H]1COc2cc(Br)ccc2S(=O)(=O)N1Cc1cn(Cc2ccc(C(F)(F)F)cc2)nn1	none (no result: NSD2 inh, UBC9 SUMO inh, Fh CTSL1 inh)
COc1cc(C(=O)ON=C2C3CC4CC(C3)CC2C4)cc(OC)c1OC	Fh CTSL1 inh 36
O=C(NCc1ccco1)Nc1ccc2snnc2c1	UBC9 SUMO inh 69
COc1cc(C(=O)NS(=O)(=O)c2ccccc2C)ccc1Cc1cn(C)c2ccc(NC(=O)OC3CCCC3)cc12	UBC9 SUMO inh 72 (no result: TDP2 absorb, NSD2 inh)
CCc1nc2c(OCc3ccc(C(F)(F)F)cc3)cccn2c1N(C=O)Cc1ccc(OC)cc1	none (no result: UBC9 SUMO inh, Fh CTSL1 inh)
CC(=O)Nc1cc(OC(C)=O)c2nonc2c1OC(C)=O	TDP2 absorb 98, UBC9 SUMO inh 101, Fh CTSL1 inh 110 (no result: NSD2 inh)
COc1cc2c(cc1NC(=S)NC(=O)/C=C/c1ccco1)oc1ccccc12	UBC9 SUMO inh 52
O=C(CSc1ccccn1)NCc1ccc2c(c1)OCO2	Fh CTSL1 inh 17
O=[N+]([O-])c1ccc(N2CCCC2)cc1N1CCCC1	NSD2 inh 53
Cc1coc2c1C(=O)C(=O)c1c-2ccc2c(C)cccc12	Fh CTSL1 inh 94 (no result: TDP2 absorb, NSD2 inh)
O=C(O)c1cccc(-n2cccc2/C=C2/NC(=O)N(c3cccc(Cl)c3)C2=O)c1	none
O=C(CNC(=O)c1ccccc1)OC(C(=O)Nc1cc(C(F)(F)F)ccc1Cl)c1ccccc1 (configuration not stated)	Fh CTSL1 inh 28 (no result: NSD2 inh)
Cc1[nH]c2ccccc2c1C(=O)CN1CCN(C2CCCCC2)CC1	none (no result: TDP2 absorb, NSD2 inh, Fh CTSL1 inh)
CSCCC(NC(=O)COc1ccccc1)C(=O)OC(C)C(=O)Nc1ccccc1C (configuration not stated)	none (no result: UBC9 SUMO inh)
O=C(CCl)Nc1c2c(nn1-c1ccccc1)CSC2	Fh CTSL1 inh 80 (no result: UBC9 SUMO inh)
Cc1n[nH]c(=S)n(NC(=O)/C=C/C(=O)Nn2c(=S)[nH]nc(C)c2=O)c1=O	UBC9 SUMO inh 99 (no result: Fh CTSL1 inh)
CCOC(=O)[C@@]12CCCC=C1N(CCc1ccc(Cl)cc1)C(=O)[C@H]2CC(=O)N1CCOCC1	none (no result: NSD2 inh, UBC9 SUMO inh, Fh CTSL1 inh)
O=C(OCC(=O)N1CCC(c2ccccc2)=N1)c1ccc([N+](=O)[O-])s1	none (no result: UBC9 SUMO inh)
c1coc(C2=Nc3cccc4cccc(c34)N2)c1	UBC9 SUMO inh 94
Cc1ccc(NC(=O)CN2C(=O)S/C(=C/c3ccc(-c4cccc(C(=O)O)c4)o3)C2=O)cc1	UBC9 SUMO inh 81 (no result: Fh CTSL1 inh)
O=C(NCCOc1ccccc1F)c1ccc2c(=O)n3c(nc2c1)CCC3	none (no result: NSD2 inh, UBC9 SUMO inh, Fh CTSL1 inh)
CC(OC(=O)CCN=C1NS(=O)(=O)c2ccccc21)C(=O)Nc1ccc(F)c(F)c1F (configuration not stated)	none (no result: UBC9 SUMO inh)
CCOc1ccc(S(=O)(=O)NCCC(=O)NCC(c2ccc(F)cc2)N2CCOCC2)cc1 (configuration not stated)	Fh CTSL1 inh 18 (no result: UBC9 SUMO inh)
Cc1ccc(C(=O)Cn2c(=N)n(N)c3ccccc32)cc1	none
O=[N+]([O-])c1cc(C2Nc3cccc4cccc(c34)N2)ccc1Cl	UBC9 SUMO inh 59
C[C@H]1CN([C@@H](C)CO)C(=O)c2cc(Br)cnc2O[C@H]1CN(C)S(=O)(=O)c1ccccc1F	none (no result: NSD2 inh, UBC9 SUMO inh, Fh CTSL1 inh)
O=C(NCSc1ccnc(SCNC(=O)c2ccccc2)n1)c1ccccc1	Fh CTSL1 inh 19
Cc1ccc(C(=O)Cn2ncsc2=N)cc1	Fh CTSL1 inh 62
Cc1cc(N/N=C/c2ccccc2)nc(NCc2ccccc2)n1	none
O=[N+]([O-])c1ccccc1/C=C\C=N\N1CCN(c2ccccc2)CC1	NSD2 inh 93
Cc1ccc(-c2cc(C(=O)N/N=C/c3ccc(Cl)cc3)n[nH]2)o1	none
O=C(CSc1ccccn1)Nc1ccc2c(c1)OCO2	none
OC[C@@H](O)[C@@H](O)[C@H](O)[C@@H](O)CO	none (no result: NSD2 inh, UBC9 SUMO inh)
CC(=O)Oc1ccc(/C=C2\N=C(C3CCCCC3)OC2=O)cc1	Fh CTSL1 inh 23
Cc1nccn1-c1ccc(NC(=O)[C@@H](Cc2ccccc2)NC(=O)[C@H]2O[C@@H](n3ccc(=O)[nH]c3=O)[C@H](O)[C@@H]2O)cc1	none (no result: NSD2 inh, UBC9 SUMO inh, Fh CTSL1 inh)
O=C(NCC(=O)N1CCCCCCC1)c1ccc(Cl)c(Cl)c1	none (no result: UBC9 SUMO inh, Fh CTSL1 inh)
CCn1cc(C(=O)NCc2ccc3c(c2)OCO3)c(=O)c2cc(S(=O)(=O)N(C)C)ccc21	Fh CTSL1 inh 18
COc1cc(CNc2ncnc3c2ncn3[C@H]2CN(Cc3ccncc3)C[C@@H](CO)O2)cc(OC)c1OC	none (no result: UBC9 SUMO inh, Fh CTSL1 inh)
Cc1ccc(C(=O)O)cc1-c1ccc(/C=C2\SC(=O)N(CC(=O)Nc3ccccc3)C2=O)o1	UBC9 SUMO inh 85
COC(=O)C[C@@H]1C[C@H]2c3cc(NS(C)(=O)=O)ccc3O[C@H]2[C@H](CO)O1	none (no result: NSD2 inh, UBC9 SUMO inh, Fh CTSL1 inh)
Oc1cc(CNC2CCCCC2)c(O)cc1CNC1CCCCC1	none (no result: UBC9 SUMO inh, Fh CTSL1 inh)
CCOC(=O)N1CCC(NC(=O)CS(=O)Cc2nc(-c3ccc(CC)cc3)oc2C)CC1 (configuration not stated)	none (no result: TDP2 absorb, UBC9 SUMO inh, Fh CTSL1 inh)
Cc1nc2ccc(NC(=O)NCc3ccco3)cc2s1	UBC9 SUMO inh 67 (no result: NSD2 inh)
CC(C)C[C@H](N)c1nnc(S(=O)(=O)Cc2ccc(F)cc2)o1	Fh CTSL1 inh 54 (no result: TDP2 absorb, NSD2 inh)
Nc1ccc(-c2nc3ccc(N)cc3[nH]2)cc1	UBC9 SUMO inh 66
COC(=O)[C@]12C[C@H](CC(=O)N3CCOCC3)C(=O)N(Cc3ccccc3)C1=C[C@H](C(C)(C)C)O[C@@H]2C	none (no result: UBC9 SUMO inh, Fh CTSL1 inh)
C[C@H]1CNC(=O)c2c(C(=O)N(C)Cc3ccccc3)ncn21	none (no result: NSD2 inh, UBC9 SUMO inh, Fh CTSL1 inh)
COc1cccc(/C=C2\N=C(C3CCCCC3)OC2=O)c1OC	Fh CTSL1 inh 20
CN[C@H]1C[C@H]2c3[nH]c4c(-c5ccc6c(c5)OCO6)cccc4c3CCN2C(=O)[C@H]1[C@H](C)O	none (no result: NSD2 inh, UBC9 SUMO inh, Fh CTSL1 inh)
S=c1[nH]c2ccccc2n1CCOc1ccccc1	none
CCOc1ccccc1NC(=O)c1ccc2c(c1)C(=O)N(CC1CCCO1)C2=O (configuration not stated)	Fh CTSL1 inh 18
CC1CCN(c2ccccc2NC(=O)c2ccc(F)cc2)CC1	Fh CTSL1 inh 18
Cc1ccc(C)c(-c2nc3ccc(N)cc3[nH]2)c1	UBC9 SUMO inh 50
COc1cccc(C2=Nc3cccc4cccc(c34)N2)c1	none
CCN1CCn2c3c(c4cc(C)ccc42)CCCC31 (configuration not stated)	none (no result: NSD2 inh)
Cc1ccc(C)c(S(=O)(=O)N2CCN(C(=O)c3cccnc3)CC2)c1	none
C/C=C/c1ccccc1OCCCN1CCC(C(O)(c2ccccc2)c2ccccc2)CC1	none (no result: NSD2 inh, UBC9 SUMO inh, Fh CTSL1 inh)
O=C(O)CCn1cc(/C=C2\NC(=S)N(c3ccccc3)C2=O)c(-c2ccc(Br)cc2)n1	Fh CTSL1 inh 19 (no result: NSD2 inh)
COc1ccc(C)cc1NC(=O)C(OC(=O)CNC(=O)c1cccc(F)c1)c1ccccc1 (configuration not stated)	Fh CTSL1 inh 29
COC(=O)[C@]1(Cc2ccccc2)NC=C(C(=O)c2ccccc2)[C@@H]1c1cccs1	none (no result: UBC9 SUMO inh, Fh CTSL1 inh)
CCc1ccccc1Oc1nc(NCCOC)nc2cc(-c3ccccc3)sc12	none (no result: UBC9 SUMO inh, Fh CTSL1 inh)
O[C@@H]([C@H](O)[C@H](O)CBr)[C@H](O)CBr	Fh CTSL1 inh 26 (no result: NSD2 inh, UBC9 SUMO inh)
COc1ccc(-c2oc(NC(=O)CCl)c(C#N)c2-c2ccc(OC)cc2)cc1	Fh CTSL1 inh 61
